≈ marks a conversion by molar mass, not a printed value.
Legend:
[1] = Inhibition of Mycobacterium tuberculosis AlaDH using L-alanine as substrate after 20 mins by spectrophotometry
In short: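 125 mM glycine-KOH buffer pH 10.2, 1 mM NAD⁺, 50 mM L-alanine, enzyme at a level set by range finding; 20 min at 37°C. NADH formation from oxidative deamination monitored continuously at 340 nm. Compounds tested at 25 to 0.5 µM; background measured without enzyme. IC₅₀ by software analysis.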

[2] = test system: Mycobacterium tuberculosis; assay: Antimycobacterial activity against dormant Mycobacterium tuberculosis H37Rv model assessed as log reduction at 10 ug/ml incubated for 7 days measured after 28 days in presence of nutrient deprived condition; assay type: functional
In short: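 H37Rv grown in 7H9/OADC, pelleted, washed twice and resuspended in PBS in sealed bottles, starved 6 weeks at 37°C. Treated at 10 µg/ml for 7 days. Suspensions diluted 10-fold to 10^-6 in 7H9/OADC and plated in triplicate; 37°C for 28 days without agitation. Wells with visible growth scored positive, MPN calculated statistically.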

[3] = test system: Mycobacterium tuberculosis; assay: Antimycobacterial activity against Mycobacterium tuberculosis H37Rv ATCC 27294 after 28 days by agar dilution method; assay type: functional; conditions: H37Rv ATCC 27294, 672 h
In short: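 Two-fold serial dilutions incorporated into Middlebrook 7H11 agar with OADC, final 50 to 0.78 µg/mL. Inoculum from fresh 7H11 slants adjusted to 1 mg/mL wet weight in 0.05% Tween 80 saline, diluted 10^-2 (~10⁷ cfu/mL). 5 µL spotted per tube; 37 °C, read after 28 days. MIC = lowest concentration completely inhibiting growth; duplicates.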

[4] = Cytotoxicity against mouse RAW264.7 cells at 50 uM after 48 hrs by MTT assay; assay type: cell-based; conditions: read-out: INH
In short: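 RAW 264.7 cells grown in RPMI with 10% FBS plus penicillin/streptomycin to 80-90% confluency, seeded ~5,000 cells/well on poly-L-lysine plates, 24 h at 37°C, 5% CO₂. Compounds at 50 µM for 48 h; MTT (0.5 mg/ml) added for 3 h at 37°C; formazan read at 595 nm.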

[5] = test system: Mycobacterium tuberculosis; assay: Binding affinity to Mycobacterium tuberculosis AlaDH assessed as protein-ligand stabilization by measuring shift in melting temperature by differential scanning fluorimetry
In short: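 Thermal shift assay on MTB L-AlaDH with Sypro Orange dye in a real-time PCR instrument. Samples equilibrated at 25°C for 3 min, then heated to 95°C in 0.1°C steps with fluorescence read at each step. Tm of protein-ligand complex compared with native protein Tm.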

SMILES | IC50 ([1]; read-out: IC50) [nM] | FC [2] | MIC [3] [µM] | cytotoxicity at 48 h, 50 µM [4] [%] | IC50 [1] | ΔTm [5] [°C]
CC(=O)N1CCc2c(sc(NC(=O)c3ccc(OCc4ccccc4)cc3)c2C(N)=O)C1 | 630 | 2 | 1.56 (≈ 0.701 µg/mL) | 11.6 | – | –
COc1c(N2C[C@@H]3CCCN[C@@H]3C2)c(F)cc2c(=O)c(C(=O)O)cn(C3CC3)c12 [MOXIFLOXACIN] | – | 2.5 | 1.24 (≈ 0.498 µg/mL) | – | Not Active | –
Cc1ccc(C)c(N2C(=N)S/C(=C\c3ccc(OCc4ccccc4)cc3)C2=O)c1 | 1340 | 2 | 15.1 (≈ 6.26 µg/mL) | 45.8 | – | 4.6
NC(=O)c1c(NC(=O)c2ccc(OCc3ccccc3)cc2)sc2c1CCN(Cc1ccccc1)C2 | 810 | 2 | 12.6 (≈ 6.26 µg/mL) | 24 | – | –
CO[C@H]1/C=C/O[C@@]2(C)Oc3c(C)c(O)c4c(O)c(c(/C=N/N5CCN(C)CC5)c(O)c4c3C2=O)NC(=O)/C(C)=C\C=C\[C@H](C)[C@H](O)[C@@H](C)[C@@H](O)[C@@H](C)[C@H](OC(C)=O)[C@@H]1C [RIFAMPIN] | – | 2 | 0.15 (≈ 0.123 µg/mL) | – | Not Active | –
CC[C@@H](CO)NCCN[C@@H](CC)CO [ETHAMBUTOL] | – | – | 7.64 (≈ 1.56 µg/mL) | – | Not Active | –
N=C1S/C(=C\c2ccc(OCc3ccccc3)cc2)C(=O)N1c1ccc(Cl)cc1Cl | 3490 | 2 | 13.8 (≈ 6.27 µg/mL) | 13.8 | – | –
CC(C)(C)OC(=O)N1CCc2c(sc(NC(=O)c3ccc(Cl)cc3)c2C(N)=O)C1 | 580 | – | 1.79 (≈ 0.78 µg/mL) | 37.3 | – | 1.8
NC(=O)c1c(NC(=O)c2ccc(OCc3ccccc3)cc2)sc2c1CCN(C(=O)c1ccccc1)C2 | 800 | 2 | 12.9 (≈ 6.62 µg/mL) | 13.7 | – | –
NC(=O)c1c(NC(=O)c2ccc(Oc3ccccc3)cc2)sc2c1CCN(Cc1ccccc1)C2 | 780 | 2 | 3.58 (≈ 1.73 µg/mL) | 23.6 | – | –
CC(=O)N1CCc2c(sc(NC(=O)c3ccc(Cl)cc3)c2C(N)=O)C1 | 640 | – | 4.13 (≈ 1.56 µg/mL) | 38.4 | – | 1.7
N=C1S/C(=C\c2ccc(OCc3ccccc3)cc2)C(=O)N1c1ccc(F)cc1 | 8550 | 2 | 7.72 (≈ 3.12 µg/mL) | 10.5 | – | –
CN1CCc2c(sc(NC(=O)c3ccc(OCc4ccccc4)cc3)c2C(N)=O)C1 | 1220 | 2 | 15.3 (≈ 6.47 µg/mL) | 37.6 | – | –
N=C1S/C(=C\c2ccc(OCc3ccccc3)cc2)C(=O)N1c1ccccc1[N+](=O)[O-] | 15000 | 2 | 58 (≈ 25 µg/mL) | 24.4 | – | –
CN1CCc2c(sc(NC(=O)c3ccc(Oc4ccccc4)cc3)c2C(N)=O)C1 | 730 | 2 | 1.85 (≈ 0.754 µg/mL) | 58.9 | – | –
CC(C)(C)OC(=O)N1CCc2c(sc(NC(=O)c3ccc(OCc4ccccc4)cc3)c2C(N)=O)C1 | 640 | 2 | 1.53 (≈ 0.777 µg/mL) | 52.1 | – | –
N=C1S/C(=C\c2ccc(OCc3ccccc3)cc2)C(=O)N1c1ccccn1 | 2120 | 2 | 8.06 (≈ 3.12 µg/mL) | 37.2 | – | –
Cc1cccc(C)c1N1C(=N)S/C(=C\c2ccc(OCc3ccccc3)cc2)C1=O | 1740 | 2 | 60.4 (≈ 25 µg/mL) | 38.7 | – | 1.4
N=C1S/C(=C\c2ccc(OCc3ccccc3)cc2)C(=O)N1c1ccccc1 | 2270 | – | 16.2 (≈ 6.26 µg/mL) | 37.9 | – | –
CC(C)(C)OC(=O)N1CCc2c(sc(NC(=O)c3ccc(Oc4ccccc4)cc3)c2C(N)=O)C1 | 1120 | 2 | 6.33 (≈ 3.12 µg/mL) | 26.9 | – | –

SMILES | IC50 ([1]; read-out: IC50) [nM] | FC [2] | MIC [3] [µM] | cytotoxicity at 48 h, 50 µM [4] [%] | IC50 [1] | ΔTm [5] [°C]
N=C1S/C(=C\c2ccc(OCc3ccccc3)cc2)C(=O)N1c1ccc([N+](=O)[O-])cc1 | 6160 | – | 7.23 (≈ 3.12 µg/mL) | 17.3 | – | –
NC(=O)c1c(NC(=O)c2ccc(Oc3ccccc3)cc2)sc2c1CCN(C(=O)c1ccccc1)C2 | 1110 | 2 | 3.47 (≈ 1.73 µg/mL) | 4.71 | – | –
NC(=O)c1c(NC(=O)c2ccc(Cl)cc2)sc2c1CCN(Cc1ccccc1)C2 | 1140 | 2 | 3.67 (≈ 1.56 µg/mL) | 11.1 | – | –
CC(=O)N1CCc2c(sc(NC(=O)c3ccc(Oc4ccccc4)cc3)c2C(N)=O)C1 | 660 | – | 6.11 (≈ 2.66 µg/mL) | 32.9 | – | –
N=C1S/C(=C\c2ccc(OCc3ccccc3)cc2)C(=O)N1c1ncccn1 | 7520 | – | 4.02 (≈ 1.56 µg/mL) | 26.6 | – | –
N=C1S/C(=C\c2ccc(OCc3ccccc3)cc2)C(=O)N1c1ccc(Cl)cc1 | 7010 | – | 7.42 (≈ 3.12 µg/mL) | 16.4 | – | –
CCc1nc(Nc2ccccc2)c2c3c(sc2n1)CCCC3 | 15100 | – | – | – | – | –
Cc1cccc(N2C(=N)S/C(=C\c3ccc(OCc4ccccc4)cc3)C2=O)n1 | 9440 | – | 1.94 (≈ 0.779 µg/mL) | 25.1 | – | –
N#C/C(=C\c1cccs1)c1nc2cc([N+](=O)[O-])ccc2[nH]1 | 21300 | – | – | – | – | –
COc1ccc(NC(=O)N2CCc3c(sc(NC(=O)c4ccc([N+](=O)[O-])s4)c3C(N)=O)C2)cc1 | 8170 | – | – | – | – | –
CC(=O)N1CCc2c(sc(NC(=O)C3CC3)c2C(N)=O)C1 | 20100 | – | – | – | – | –
Cc1c(Cl)cccc1N1C(=N)S/C(=C\c2ccc(OCc3ccccc3)cc2)C1=O | 13000 | – | 14.4 (≈ 6.26 µg/mL) | 59.7 | – | –
N=C1S/C(=C\c2ccc(OCc3ccccc3)cc2)C(=O)N1c1cccc([N+](=O)[O-])c1 | 5560 | – | 14.5 (≈ 6.26 µg/mL) | 52.9 | – | –
NC(=O)c1c(NC(=O)c2ccc(Cl)cc2)sc2c1CCN(C(=O)c1ccccc1)C2 | 1500 | 2 | 28.5 (≈ 12.5 µg/mL) | 42.5 | – | –
Cc1ccc(N2C(=N)S/C(=C\c3ccc(OCc4ccccc4)cc3)C2=O)c(C)c1 | 6080 | – | 1.88 (≈ 0.779 µg/mL) | 36.8 | – | –
N=C1S/C(=C\c2ccc(OCc3ccccc3)cc2)C(=O)N1c1ccc(Br)cc1 | 22300 | – | 3.35 (≈ 1.56 µg/mL) | 7.83 | – | –
N=C1S/C(=C\c2ccc(OCc3ccccc3)cc2)C(=O)N1c1ncc([N+](=O)[O-])s1 | 6770 | – | – | – | – | –
CN1CCc2c(sc(NC(=O)c3ccc(Cl)cc3)c2C(N)=O)C1 | 670 | 2 | 8.95 (≈ 3.13 µg/mL) | 38.5 | – | –
NNC(=O)c1ccncc1 [ISONIAZID] | – | 1.2 | 0.72 (≈ 0.0987 µg/mL) | – | Not Active | –

From ChEMBL document CHEMBL3407436, “Design and development of novel Mycobacterium tuberculosis L-alanine dehydrogenase inhibitors” (Eur J Med Chem, 2015)
